As usually defined, the apparent Kd is a dissociation constant that holds for the conditions of the assay.

The subject of the data set is MS2 coat protein. The data set is described as follows: apparent Kd, MS2 coat protein; higher = weaker binding; RNA-MaP array; FMN 200 µM where present. Summed up:
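The apparent Kd comes from binding curves fitted cluster by cluster, filtered, and summarised as a median. Those curves followed SNAP-549-labelled MS2 coat protein from 0.7 or 1.5 nM, doubling to 3 µM, on Illumina sequencing-chip clusters where stalled E. coli RNA polymerase had transcribed the designs, without and then with constant ligand. The buffer was 100 mM Tris-HCl pH 7.5, 80 mM KCl, 4 mM MgCl2, BSA, DTT, yeast tRNA and Tween-20, and green signal was normalised to red-channel RNA signal and control-cluster median Fmax.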

The mark [1] stands for this setting: designed as: ON switch for flavin mononucleotide, no ligand.
[2] abbreviates: ligand present: flavin mononucleotide, designed as: ON switch for flavin mononucleotide.
The mark [3] stands for this setting: designed as: OFF switch for flavin mononucleotide, no ligand.
The mark [4] stands for this setting: ligand present: flavin mononucleotide, designed as: OFF switch for flavin mononucleotide.

For the sequence “UUAUCUCAUGAGAAGGACAUGAGGAUCACCCAUGUAGGAUAUCAUGGGUCAGAGGAAUUGAAUCUAAUGAUUCAAUUACUCUUC”, the “apparent Kd” value was 60.5 nM under setting [1] and 10.4 nM under setting [2]. On to “UGAUAGGACAGAGGAUAUACCGAUAGGAUCUACUAUCGAAGAAUCCUUACAUGAGGAUCACCCAUGUAGAAGGCUGUCCUAUCU”, for which the “apparent Kd” value is 20.4 nM under setting [3] and 29.6 nM under setting [4]. On the same counts, the results for “AUCAGCUCGUCAGGAUAUACAUCACUGCGUCAGCAGUGUGGUAAGAUCACAUGAGGAUCACCCAUGUAGAAGGGACGAGCUGAU” are 13.9 nM and 252 nM. For “ACUUGUUACUUAAUCAUUGAUUUGUAGGAUAUACGUACAUGAGGAUCACCCAUGUUACAUGGUAUGUAGAAGGACAUCUAAUUU”, in that order: 11 nM and 11.2 nM.

Consider “AAAUCAGUAGGAUAUACGAUUUUGUACUAGACAGAGGAACCACAUGAGGAUCACCCAUGUAGAAGGACUAGAUA”, for which the “apparent Kd” value came to 16.4 nM under setting [3] and 13.9 nM under setting [4]. In the case of “GGGUGGCGUAGAGGAUAUGUGUUACAUGAGGAUCACCCAUGUGCAUAUGAUGUUCGUGUGUAUGCAUAGAAGGCUACGUCGCUA”, the “apparent Kd” value reads like this: under setting [1], 222 nM; under setting [2], 125 nM. Take “GGUGGGAGGUAGACUGGACGGGCAACAUGAGGAUCACCCAUGUAGGAUAUCGUGUGUGUCAACGACGAGAAGGGCGUAGGCGGA”: the “apparent Kd” value reads like this: under setting [3], 20.3 nM; under setting [4], 17.1 nM. As to “AGAAUGGGCGAGAAGGGAGUACAUGAGGAUCACCCAUGUGGUUCAUGGUGCUCAGGAUAUCGAUAGACCAGGGAGCGUCUCUGA”, the “apparent Kd” value runs as follows: under setting [3], 30 nM; under setting [4], 148 nM. Take “UGUGCGUUGAUCUUCGAUCGGUGUACAUGAGGAUCACCCAUGUAGGAUAUUCAAAGACGCAGAUAGGAGAAGGACAUCGGAUUA”: the “apparent Kd” value was 19.2 nM under setting [3] and 17.2 nM under setting [4].

Turning to “CGGUGUCAUGUAAGGAUAUCGCAUCCCAGCGGAUACGAGAAGGUACAUGAGGAUCACCCAUGUACGAUAAAAUA”, the “apparent Kd” value under setting [3] was 14.3 nM and the “apparent Kd” value under setting [4] was 17.5 nM.

Regarding “UUGGACGUCGUAGGAUAUGUAUGAUAUUCCUACAUGAGGAUCACCCAUGUUGACAUGGAAGAAGGACAGAAGGACGAUGUCCAU”, the “apparent Kd” value stood at 5.8 nM under setting [1] and 4.56 nM under setting [2]. As for “CGAGAUACGCUCGUCCGAAAGGGACAUGAGGAUCACCCAUGUAGAAGGCGAUGCGCAACUCGCAUUGAGGAUAUAUACUGCAGA”, the “apparent Kd” value came out at 5.78 nM under setting [3] and 5.89 nM under setting [4]. For “GGAUCCAACACAGGAUAUGCUGGACUUUGUCCAGCAGAAGGGUGAAGAACAUGAGGAUCACCCAUGUGGAUCCAUAUAUUUAAU”, the “apparent Kd” value runs as follows: under setting [1], 483 nM; under setting [2], 42.4 nM. As to “GUAGCAUACCGAGGAUAUUCAUACCGGAAACGGACAUGAGGAUCACCCAUGUUUAGAAAUAAUUGGGAGAAGGCGGAAUGCUAC”, the “apparent Kd” value is, setting by setting: under setting [1], 232 nM; under setting [2], 44.7 nM. For the sequence “GUCGUGUUAGGAUAUGGCAACGGCUAGGAAACUAGUUGUUGUUAGAAGGAACAUGAGGAUCACCCAUGUAUGAC”, the “apparent Kd” value reads like this: under setting [3], 34.3 nM; under setting [4], 84.3 nM. For “AAAGCGUGAGGAUAUGAGGCGCCGGGCCGGUUGGUGCGGAUUCAGAAGGCACAUGAGGAUCACCCAUGUCGGUA”, the “apparent Kd” value by setting is: under setting [3], 41.1 nM; under setting [4], 96 nM.

In the case of “ACGUUAAAAGGAUAUACAUGAGGAUCACCCAUGUUGUUCGAACUGGUAAACCCUCUAUGUAGAAGGUUUGGCAC”, the “apparent Kd” value came to 23.5 nM under setting [3] and 50.1 nM under setting [4]. On the same counts, the results for “UCCCGGGUGCAGAAGGGAUAGGCCUAUUUUCGUGGUAUCCAAACCUUACAUGAGGAUCACCCAUGUCAGGAUAUGCCCACGGGA” are 4.47 nM and 4.96 nM. As for “AGCUAGUCAGGAUAUACGAACAUGUCAAAAGACGUGAAGGGACAUGAGGAUCACCCAUGUAGAAGGGACUAGCC”, the “apparent Kd” value reads like this: under setting [3], 26.7 nM; under setting [4], 170 nM. For “AUGCUUCACACAGGAUAUACAUGAGGAUCACCCAUGUGUCCACCGUAGCUGACACGAGCUACGCGGUAGAAGGGUGUGAAGCAU”, in that order: 18 nM and 33.3 nM. On the same counts, the results for “AUGAGAAUUGUUAGGAUAUCCGUAAGUAAGUACUGGGAGAAGGGACAUGAGGAUCACCCAUGUGAUAGCCGACU” are 102 nM and 80.6 nM. For the sequence “UCCACUGCUGAGAAGGGAUACGUGUGGUUCGCAUCAGGAUAUCGAUACAGUGCAGCAUGAGGACAUGAGGAUCACCCAUGUAUC”, the “apparent Kd” value is, setting by setting: under setting [1], 43 nM; under setting [2], 16.5 nM.

Regarding “AUCAUGUCAGGAUAUCUGAUAUGGAUCUUCGGAUCAAGUUCAGAGAAGGGACAUGAGGAUCACCCAUGUCGAAC”, the “apparent Kd” value under setting [3] worked out at 25 nM and the “apparent Kd” value under setting [4] is 42.4 nM. With “UACAUGAGGAUCACCCAUGUUUUGUCGUGUAUGGUAUUUAUCUAGGAUAUCAAUUGAUUUAAUUAUGAGAAGGAGAAUAUUAAU”, the “apparent Kd” value is, setting by setting: under setting [3], 36.5 nM; under setting [4], 30.7 nM. On the same counts, the results for “AUUUAAUUUAAUAAGAUCACAUGAGGAUCACCCAUGUAUAUAUAGGAUAUCAGCUCGAAUAGAGCUGAGAAGGAUAUAUACUAU” are 326 nM and 323 nM. On the same counts, the results for “ACCUUACAUGAGGAUCACCCAUGUCAGGAUAUCUCGGACAGCUGAAAACCAGCCGUCCAGAGAAGGGACGAGGA” are 13.4 nM and 14.4 nM. In the case of “CUUGGGUGGCUGGAGGAUAUUCGAGUGGUAACAUGAGGAUCACCCAUGUGUCGCGCGGUACACGAGGAGAAGGCUGGCGGCCGGC”, the “apparent Kd” value under setting [1] is 146 nM and the “apparent Kd” value under setting [2] stood at 54.6 nM. “GUGUACAGAGGAUAUACUGGAGCUAGGAAACUAGCAACUUCACAUGAGGAUCACCCAUGUAGAAGGCUGUACAC”: the “apparent Kd” value reads like this: under setting [3], 17.1 nM; under setting [4], 65.7 nM.

Turning to “GAGUAGUUGAAAGGAUAUGCAUUGUUAUAGAAUGCAGAAGGUUCUAACAUGAGGAUCACCCAUGUAGGACUAUUCCUGUGUAUC”, the “apparent Kd” value was 12.1 nM under setting [1] and 9.82 nM under setting [2]. For “CCCUAAUAUCGAGGAUAUGUCUAGACACAUGAGGAUCACCCAUGUAUGUGUAUAGAAGGCGAUAUUAACAGCAUGUUACAUGGG”, in that order: 315 nM and 101 nM. As to “CGGUGACGUGUAGGAUAUGGCGAUGGGUUUUGGCCAGAAGGACAUGAGGAUCACCCAUGUGGUAGAGGGUUGGCGGCUGCCCGU”, the “apparent Kd” value by setting is: under setting [3], 47.4 nM; under setting [4], 181 nM. Turning to “GGCAUAAACGAGGAUAUCGUAUCGGAAACGAUACGAGAAGGUGUAACAUGAGGAUCACCCAUGUUCCUCAAGCC”, the “apparent Kd” value was 36.7 nM under setting [3] and 34.8 nM under setting [4]. On the same counts, the results for “AAUCAGCGGAACUUGACAUCCCUACAUGAGGAUCACCCAUGUCAGGAUAUAUGCUCUCGAGCUGCAUAGAAGGGACAUAGUGGG” are 50.6 nM and 71.3 nM. On the same counts, the results for “CCCUCACAUGAGGAUCACCCAUGUCAGGAUAUCUAGUCAGAUAGUGUAGCACUAAUGAAGAGAAGGGACGUAUA” are 18.2 nM and 23.9 nM.

For “GUUGGGUGUCAUGUCGCACAUGAGGAUCACCCAUGUAGGAGGUAGGAUAUCCACGAGAAACAAGAGGAGAAGGGCCAUUAGCGU”, the “apparent Kd” value is 23.5 nM under setting [3] and 29.2 nM under setting [4]. Take “AACAAUCUAUCUGAGGAUAUCAUGAAAUAAACAUGAGGAUCACCCAUGUGUAGGAAAACUGCAUAUGAGAAGGCAGAUAGAUUGA”: the “apparent Kd” value by setting is: under setting [1], 930 nM; under setting [2], 43.5 nM.

On to “UUUUUGUGAGGAUAUGGAAUAUCUUCUAUUUAUUAUUAAUUCCAGAAGGCACAUGAGGAUCACCCAUGUAUUUU”, for which the “apparent Kd” value was 19.9 nM under setting [3] and 25.2 nM under setting [4]. Turning to “UGUUGUAUUACAGGAUAUCUAGUAGUUUUAUUUAGAGAAGGGUAUUCACAUGAGGAUCACCCAUGUAUAUACGAGGAAGUUGUG”, the “apparent Kd” value turned out to be 38.9 nM under setting [1] and 40 nM under setting [2]. For “GCACGAUCCUCAGGAUAUCACUGAAACAUGAGGAUCACCCAUGUGCGCAGAUGAGAAGGGAGGACUCCGUCUGACUAAAUGUUA”, in that order: 109 nM and 10.6 nM. With “UUAUCUCAUGAGAAGGACAUGAGGAUCACCCAUGUAGGAUAUCAUGGGUCAGUGGAAUUGAAUCUUCGGAUUCAAUAACUCUAC”, the “apparent Kd” value under setting [1] was found to be 72.5 nM and the “apparent Kd” value under setting [2] was found to be 11.9 nM. For “GGCUAGGACAGAGGAUAUACGUGCUAGAGAUACUAGCAAAAUUUCCUCACAUGAGGAUCACCCAUGUAGAAGGCUGUCCUAUCG”, the “apparent Kd” value reads like this: under setting [3], 18.4 nM; under setting [4], 458 nM. On to “GCAUGCUCCGAGGAUAUCGAAGCUAAUUAUGCACGAGAAGGCGGAACAUGAGGAUCACCCAUGUGAUGCCUAAA”, for which the “apparent Kd” value under setting [4] worked out at 29.4 nM. For “GCGCAAACGCCAAAAGGCGAAAUUACAUGAGGAUCACCCAUGUAGGAUAUCGAUUGCUUUGCAGUCGAGAAGGACAUGAUGCGC”, the “apparent Kd” value under setting [3] came to 19.2 nM and the “apparent Kd” value under setting [4] stood at 23.9 nM.

In the case of “AAGCUGCGCCAGAAGGGACCGACAUGAGGAUCACCCAUGUCCACAAGAGUCAGGAUAUGGCGUGGAGGCUCGUUCAAGUCCAGG”, the “apparent Kd” value runs as follows: under setting [1], 13.5 nM; under setting [2], 5.73 nM. On the same counts, the results for “AUAUCCUAGAUAGGAUAUACUGAGGUUGAAUGGGUAGAAGGAUCGUUAGGGAAGACUACAUGAGGAUCACCCAUGUUGUGUAUU” are 218 nM and 182 nM. “GGUUGACAAAGUCAACCUAUUCGAACAUGAGGAUCACCCAUGUAGGAUAUGCUACUCAAAGAGUAGCAGAAGGACAUGUGCCUU”: the “apparent Kd” value by setting is: under setting [3], 32.7 nM; under setting [4], 172 nM.

“ACGGUCUUGUCAGGAUAUACAUGAGGAUCACCCAUGUAAUGCGGGUAGGAUAACAAGUCACUUAGGUAGAAGGGACAAGGGACU”: the “apparent Kd” value by setting is: under setting [3], 22.1 nM; under setting [4], 54.6 nM. Take “CCCACGAAAGUCGAACGAUGUAGCAGAAGGACAUGAGGAUCACCCAUGUCAGCUGUAACAGCCAUGUAGGAUAUGCUACAUGGG”: the “apparent Kd” value was 6.05 nM under setting [3] and 5.77 nM under setting [4].

Source of the values: the EternaBench riboswitch data.
